Results collected from several papers.
Lines come from different studies, so protocols differ.
Target: Casein kinase II subunit alpha (CSNK2A1, Homo sapiens, UniProt P68400)
Concentration: 1 µM

Structure (SMILES) | assay | remaining binding [%]
O=C(c1ccc(Nc2ncc(Cl)c(-c3ccc(Cl)s3)n2)cc1)N1CCC(N2CCCC2)CC1 | binding, competition with immobilised ligand | 0.9
Nc1ncc2c(n1)-c1c([nH]c3ccc(C#CC4CC4)cc13)CCCC2 | binding, competition with immobilised ligand | 79
Cc1cnc(Nc2ccc(C(=O)N3CCC(N4CCCC4)CC3)cc2)nc1-c1cc2ccccc2s1 | binding, competition with immobilised ligand | 0.5
N[C@@H]1CCN(c2nccc(-c3cnn4ncccc34)n2)C1 | binding | 52
CCN1CCN(Cc2ccc(C(=O)Nc3ccc(C)c(Oc4ccc5c(c4)CC(=O)N5)c3)cc2C(F)(F)F)CC1 | binding, competition with immobilised ligand | 100
COc1cc(-c2cn(C3CCc4c(F)cccc4N(CC(F)(F)F)C3=O)nn2)ccc1-n1cnc(C)c1 (stereo not drawn) | cell-free assay, competition with immobilised ligand | 100
COc1cnc(Nc2cccc(S(N)(=O)=O)c2)nc1N1CCN(c2ccccc2)CC1 | binding, competition with immobilised ligand | 71
c1cnn2ncc(-c3ccnc(N4CCC45COC5)n3)c2c1 | binding | 40
COc1cnc(Nc2cccc(S(N)(=O)=O)c2)nc1N1CCN(c2ccccc2)C(=O)C1 | binding, competition with immobilised ligand | 68
CN(C(=O)c1ccccc1)c1cc(N(C)c2ccc3c(c2)CCc2ccc(C(=O)NCCN4CCOCC4)cc2C3=O)ccc1F | cell-free assay, competition with immobilised ligand | 100
C=CC(=O)N1CCC(C(=O)NCC(=O)N2CCN(c3nc(-c4cnc(N)nc4C(F)F)nc(N4CCOCC4)n3)CC2)CC1 | binding, competition with immobilised ligand | 75
CN(C)c1nccc(-c2cnc3ncccn23)n1 | binding | 47
O=C1NC(c2ccccn2)Sc2ccccc21 (stereo not drawn) | cell-free assay, competition with immobilised ligand | 61
O=C(NCC1CCOCC1)c1n[nH]cc1NC(=O)c1c(F)cccc1F | binding, competition with immobilised ligand | 59
CN(C)c1nccc(-c2cnn3ncccc23)n1 | binding | 39
CC1=C(C#N)[C@@H](c2ccc3[nH]nc(C)c3c2)C(C#N)=C(c2ccc(Cl)cc2)N1 | cell-free assay, competition with immobilised ligand | 100
O=C(NCCCN1CCOCC1)c1ccc(Nc2ncc(Cl)c(-c3ccc(Cl)s3)n2)cc1 | binding, competition with immobilised ligand | 4
Cc1cc(-n2nc(Cc3cc(F)cc(C(F)(F)F)c3)nc2C)ccc1C(N)=O | cell-free assay, competition with immobilised ligand | 100
C[C@@H]1CCN(c2nccc(-c3cnn4ncccc34)n2)C1 | binding | 89
CC(=O)N1CCC(c2ccc(C(=O)NC(=N)N)cc2C(F)(F)F)CC1 | cell-free assay, competition with immobilised ligand | 95
COc1ccnn2ncc(-c3ccnc(N(C)C)n3)c12 | binding | 74
